Measured values as given in ChEMBL document CHEMBL4422636, “Investigation of the structural requirements for N-methyl-D-aspartate receptor positive and negative allosteric modulators based on 2-naphthoic acid” (Eur J Med Chem, 2019).
pEC50, pIC50: −log10 of the molar value. Active and inactive are the calls of the source. The calls are words filed in the database; no cut-off is given here.

Key:
[1] = target: Glutamate NMDA receptor; Grin1/Grin2c (Rattus norvegicus) (UniProt P35439+Q00961); assay: Negative allosteric modulation of rat GluN1/GluN2C expressed in Xenopus laevis oocytes assessed as inhibition of L-glutamate/glycine-induced current response at holding potential -60 mV by two-electrode voltage clamp method relative to untreated control; format: cell-based; design: concentration or dose not given beside the values
Method in brief: (§1)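 Oocytes injected with GluN1a plus GluN2A, 2B, 2C or 2D RNA (1:1–3 molar, 15–30 ng total) and kept in ND-96 at 17°C for 1–5 days. TEVC at −60 mV in HEPES-buffered NaCl/KCl/BaCl2 saline, pH 7.4. […] Curves were fitted to give EC50/IC50 and maximal potentiation or inhibition, mean ± s.e.m.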

[2] = target: Ionotropic glutamate receptor NMDA 1/2D (Rattus norvegicus) (UniProt P35439+Q62645); assay: Negative allosteric modulation of rat GluN1/GluN2D expressed in Xenopus laevis oocytes assessed as inhibition of L-glutamate/glycine-induced current response at holding potential -60 mV by two-electrode voltage clamp method relative to untreated control; format: cell-based; design: concentration or dose not given beside the values; method in brief: as §1
[3] = target: T1, Glutamate NMDA receptor; Grin1/Grin2c (Rattus norvegicus, UniProt P35439+Q00961); assay: Negative allosteric modulation of rat GluN1/GluN2C expressed in Xenopus laevis oocytes assessed as inhibition of L-glutamate/glycine-induced current response at holding potential -60 mV by two-electrode voltage clamp method; format: cell-based; method in brief: as §1
[4] = target: T2, Glutamate NMDA receptor; Grin1/Grin2a (Rattus norvegicus, UniProt P35439+Q00959); assay: Negative allosteric modulation of rat GluN1/GluN2A expressed in Xenopus laevis oocytes assessed as inhibition of L-glutamate/glycine-induced current response at holding potential -60 mV by two-electrode voltage clamp method; format: cell-based; method in brief: as §1
[5] = target: Glutamate NMDA receptor; Grin1/Grin2a (Rattus norvegicus) (UniProt P35439+Q00959); assay: Negative allosteric modulation of rat GluN1/GluN2A expressed in Xenopus laevis oocytes assessed as inhibition of L-glutamate/glycine-induced current response at holding potential -60 mV by two-electrode voltage clamp method relative to untreated control; format: cell-based; design: concentration or dose not given beside the values; method in brief: as §1
[6] = target: Glutamate NMDA receptor; Grin1/Grin2b (Rattus norvegicus) (UniProt P35439+Q00960); assay: Negative allosteric modulation of rat GluN1/GluN2B expressed in Xenopus laevis oocytes assessed as inhibition of L-glutamate/glycine-induced current response at holding potential -60 mV by two-electrode voltage clamp method relative to untreated control; format: cell-based; design: concentration or dose not given beside the values; method in brief: as §1
[7] = target: Glutamate receptor ionotropic, NMDA 2C (Rattus norvegicus) (UniProt Q00961); assay: Allosteric modulation of rat GluN2C expressed in Xenopus laevis oocytes assessed as L-glutamate/glycine-induced current response at 100 uM at holding potential -60 mV by two-electrode voltage clamp method relative to L-glutamate/glycine; format: cell-based
Method in brief: (§2)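 GluN1a with one GluN2 subunit; RNAs mixed 1:1–3 molar, 15–30 ng total injected into Xenopus oocytes, which were held in ND-96 at 17°C for 1–5 days. TEVC at −60 mV in 116 mM NaCl, 2 mM KCl, 0.3 mM BaCl2, 5 mM HEPES, pH 7.4. […] Reported as % of agonist-alone response, mean ± s.e.m., n≥4.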

[8] = target: Glutamate NMDA receptor; Grin1/Grin2b (Rattus norvegicus, UniProt P35439+Q00960); assay: Negative allosteric modulation of rat GluN1/GluN2B expressed in Xenopus laevis oocytes assessed as inhibition of L-glutamate/glycine-induced current response at holding potential -60 mV by two-electrode voltage clamp method; format: cell-based; method in brief: as §1
[9] = target: Glutamate receptor ionotropic, NMDA 2A (Rattus norvegicus) (UniProt Q00959); assay: Allosteric modulation of rat GluN2A expressed in Xenopus laevis oocytes assessed as L-glutamate/glycine-induced current response at 100 uM at holding potential -60 mV by two-electrode voltage clamp method relative to L-glutamate/glycine; format: cell-based; method in brief: as §2
[10] = target: Glutamate receptor ionotropic, NMDA 2B (Rattus norvegicus) (UniProt Q00960); assay: Allosteric modulation of rat GluN2B expressed in Xenopus laevis oocytes assessed as L-glutamate/glycine-induced current response at 100 uM at holding potential -60 mV by two-electrode voltage clamp method relative to L-glutamate/glycine; format: cell-based; method in brief: as §2
[11] = target: T3, Ionotropic glutamate receptor NMDA 1/2D (Rattus norvegicus, UniProt P35439+Q62645); assay: Negative allosteric modulation of rat GluN1/GluN2D expressed in Xenopus laevis oocytes assessed as inhibition of L-glutamate/glycine-induced current response at holding potential -60 mV by two-electrode voltage clamp method; format: cell-based; method in brief: as §1
[12] = Solubility of the compound at 100 uM; format: physicochemical
Method in brief: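 Compounds were inspected for visible precipitation at the concentrations used in the oocyte assays.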

[13] = target: Glutamate receptor ionotropic, NMDA 2D (Rattus norvegicus) (UniProt Q62645); assay: Allosteric modulation of rat GluN2D expressed in Xenopus laevis oocytes assessed as L-glutamate/glycine-induced current response at 100 uM at holding potential -60 mV by two-electrode voltage clamp method relative to L-glutamate/glycine; format: cell-based; method in brief: as §2
[14] = target: Glutamate receptor ionotropic, NMDA 2D (Rattus norvegicus) (UniProt Q62645); assay: Positive allosteric modulation of rat GluN2D expressed in Xenopus laevis oocytes assessed as potentiation of L-glutamate/glycine-induced current response at holding potential -60 mV by two-electrode voltage clamp method relative to L-glutamate/glycine; format: cell-based; design: concentration or dose not given beside the values; method in brief: as §1
[15] = target: T1, Glutamate NMDA receptor; Grin1/Grin2c; assay: Positive allosteric modulation of rat GluN1/GluN2C expressed in Xenopus laevis oocytes assessed as potentiation of L-glutamate/glycine-induced current response at holding potential -60 mV by two-electrode voltage clamp method; format: cell-based; method in brief: as §1
[16] = target: T2, Glutamate NMDA receptor; Grin1/Grin2a; assay: Positive allosteric modulation of rat GluN1/GluN2A expressed in Xenopus laevis oocytes assessed as potentiation of L-glutamate/glycine-induced current response at holding potential -60 mV by two-electrode voltage clamp method; format: cell-based; method in brief: as §1
[17] = target: Glutamate receptor ionotropic, NMDA 2A (Rattus norvegicus) (UniProt Q00959); assay: Agonist activity at rat GluN2A expressed in Xenopus laevis oocytes assessed effect on current response at holding potential -60 mV by two-electrode voltage clamp method relative to L-glutamate/glycine; format: cell-based; method in brief: as §2
[18] = target: Glutamate receptor ionotropic, NMDA 2C (Rattus norvegicus) (UniProt Q00961); assay: Agonist activity at rat GluN2C expressed in Xenopus laevis oocytes assessed effect on current response at holding potential -60 mV by two-electrode voltage clamp method relative to L-glutamate/glycine; format: cell-based; method in brief: as §2
[19] = target: T3, Ionotropic glutamate receptor NMDA 1/2D; assay: Positive allosteric modulation of rat GluN1/GluN2D expressed in Xenopus laevis oocytes assessed as potentiation of L-glutamate/glycine-induced current response at holding potential -60 mV by two-electrode voltage clamp method; format: cell-based; method in brief: as §1
[20] = target: Glutamate receptor ionotropic, NMDA 2C (Rattus norvegicus) (UniProt Q00961); assay: Positive allosteric modulation of rat GluN2C expressed in Xenopus laevis oocytes assessed as potentiation of L-glutamate/glycine-induced current response at holding potential -60 mV by two-electrode voltage clamp method relative to L-glutamate/glycine; format: cell-based; design: concentration or dose not given beside the values; method in brief: as §1
[21] = target: Glutamate receptor ionotropic, NMDA 2D (Rattus norvegicus) (UniProt Q62645); assay: Agonist activity at rat GluN2D expressed in Xenopus laevis oocytes assessed as effect on current response at holding potential -60 mV by two-electrode voltage clamp method relative to L-glutamate/glycine; format: cell-based; method in brief: as §2
[22] = target: Glutamate receptor ionotropic, NMDA 2A (Rattus norvegicus) (UniProt Q00959); assay: Positive allosteric modulation of rat GluN2A expressed in Xenopus laevis oocytes assessed as potentiation of L-glutamate/glycine-induced current response at holding potential -60 mV by two-electrode voltage clamp method relative to L-glutamate/glycine; format: cell-based; design: concentration or dose not given beside the values; method in brief: as §1
[23] = target: Glutamate receptor ionotropic, NMDA 2B (Rattus norvegicus) (UniProt Q00960); assay: Agonist activity at rat GluN2B expressed in Xenopus laevis oocytes assessed as effect on current response at holding potential -60 mV by two-electrode voltage clamp method relative to L-glutamate/glycine; format: cell-based; method in brief: as §2

Row | SMILES | Activity [7] [%] | Activity [9] [%] | Activity [10] [%] | solubility [12] | Activity [13] [%] | Activity [17] | Activity [18] | Activity [21] | Activity [23] | also measured
1 | O=C(O)c1cc2cc(/C=C/c3ccc([N+](=O)[O-])cc3)ccc2cc1O | 43.3 | 47.4 | 53.2 | Soluble | 34.4 |  |  |  |  | Activity [1]: 55.9%; Activity [2]: 72.3%; pIC50 [3]: 5.19; pIC50 [4]: 5.24; Activity [5]: 54.1%; Activity [6]: 48.4%; pIC50 [8]: 4.95; pIC50 [11]: 5.54
2 | CCCCCc1ccc2cc(C(=O)O)ccc2c1 | 126 | 131 | 102 | Soluble | 110 | inactive | inactive | inactive | inactive | Activity [14]: 17.3%; pEC50 [15]: 3.95; pEC50 [16]: 4.57; pEC50 [19]: 4.21; Activity [20]: 42.7%; Activity [22]: 39%
3 | O=C(O)c1cc2cc(-c3ccccc3)ccc2cc1O | 26.1 | 28.4 | 49.9 | Soluble | 26.1 |  |  |  |  | Activity [1]: 106%; Activity [2]: 98.6%; pIC50 [3]: 4.38; pIC50 [4]: 4.96; Activity [5]: 71.5%; Activity [6]: 56.8%; pIC50 [8]: 4.01; pIC50 [11]: 4.30
4 | CC(CCCc1ccc2cc(C(=O)O)ccc2c1)CC(=O)O (racemic) | 96 | 60 | 64 | Soluble | 71 | inactive | inactive | inactive | inactive | 
5 | CCCCCc1ccc2cc(CC(=O)O)ccc2c1 | 60 | 67 | 67 | Soluble | 37 | inactive | inactive | inactive | inactive | 
6 | CC(C)CCCc1ccc2cc(C(=O)O)c(O)cc2c1 | 357 | 178 | 309 | Soluble | 301 | inactive | inactive | inactive | inactive | 
7 | CC(CCCc1ccc2cc(C(=O)O)ccc2c1)C(=O)O (racemic) | 98 | 110 | 85 | Soluble | 107 | inactive | inactive | inactive | inactive | 
8 | CCCCOc1ccc2cc(C(=O)O)ccc2c1 | 63 | 55 | 46 | Soluble | 57 | inactive | inactive | inactive | inactive | 
9 | CC(C)CC(Cc1ccc2cc(C(=O)O)ccc2c1)C(=O)O (racemic) | 118 | 104 | 78 | Soluble | 85 | inactive | inactive | inactive | inactive | 
10 | CCCCCc1ccc2cc(C(=O)O)ccc2c1Br | 97 | 73 | 52 | Soluble | 99 | inactive | inactive | inactive | inactive | 
11 | O=C(O)c1ccc2cc(I)c3ccccc3c2c1 | 65.9 | 109 | 101 | Soluble | 47.7 | inactive | inactive | inactive | inactive | 
12 | CC(C)C/C=C/c1ccc2cc(C(=O)O)ccc2c1 | 264 | 135 | 152 | Soluble | 220 | inactive | inactive | inactive | inactive | 
